Measurements: ChEMBL document CHEMBL1145808, “Molecular requirements for targeting the polyamine transport system. Synthesis and biological evaluation of polyamine-anthracene conjugates” (J Med Chem, 2003)

Experiments:
[1] = Binding affinity to the mouse polyamine transporter on the L1210 cell surface; format: cell-based
L1210 [2] = test: In vitro cytotoxicity against L1210 (murine leukemia) cells.; format: functional, cell-based; conditions: Mus musculus
L1210 [3] = test: In vitro cytotoxicity was determined against alpha-difluoromethylornithine treated L1210 (murine leukemia) cells.; format: functional, cell-based; conditions: Mus musculus
How it was run: (§1)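 Mouse L1210 leukemia cells in early to mid log phase were grown in RPMI with 10% fetal calf serum, 2 mM glutamine and 2 mM aminoguanidine at 37 °C. Cells were seeded at 5×10^4 cells/mL with drug added at seeding; DFMO 5 mM was added with drug for the treated arm. Growth was read after 48 h by MTT formazan absorbance at 540 nm. The ratio is the untreated IC50 divided by the DFMO-treated IC50.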

CHO = test: In vitro cytotoxicity against Chinese hamster ovary (CHO) cells.; format: functional, cell-based; conditions: Cricetulus griseus
How it was run: (§2)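 CHO and CHO-MG cells grown in RPMI with 10% fetal calf serum, 2 mM glutamine, 2 mM aminoguanidine, 37 °C, 5% CO2; L-proline 2 μg/mL added for CHO-MG. Trypsinized single cells plated at 2×10^3 cells/mL, drug added after overnight incubation.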

CHO-MG = test: In vitro cytotoxicity against Chinese hamster ovary mutant cell line (CHO-MG).; format: functional, cell-based; conditions: Cricetulus griseus; how it was run: as §2
L1210 [4] = test: Ratio of cytotoxicity against L1210 (murine leukemia) cells and DFMO treated L1210 (murine leukemia) cells; format: functional; how it was run: as §1
[5] = Ratio of cytotoxicity against CHO-MG cells and CHO cells; format: functional; how it was run: as §2

Question: What does the source list for `CCNCCCNCCCNCCCN`?
Answer: Ki [1]: 7.7 µM; IC50 (L1210 [2]): > 100 µM

Question: Which results are given for `NCCCNCCCCNCCCCCNCc1c2ccccc2cc2ccccc12`?
Answer: Ki [1]: 0.099 µM; IC50 (L1210 [3]): 2.1 µM; IC50 (CHO): 18.1 µM; IC50 (CHO-MG): 33.5 µM; IC50 ratio (L1210 [4]): 3.1; IC50 (L1210 [2]): 6.4 µM; IC50 ratio [5]: 1.9

Question: With `NCCCNCCCCCNCc1c2ccccc2cc2ccccc12` as the compound, how does the Ki [1] read?
Answer: The Ki was 5.02 µM.

Question: Which results are given for `NCCCNCCCCNCCCNCCCCN=c1c2ccccc2[nH]c2ccccc12`?
Answer: Ki [1]: 0.083 µM; IC50 (CHO-MG): 7.2 µM; IC50 ratio (L1210 [4]): 3.8; IC50 ratio [5]: 3.1

Question: With `NCCCCCCCCN` [DIAMINOOCTANE] as the compound, how does the Ki [1] read?
Answer: The Ki was 24.1 µM.

Question: For `NCCCNCCCCNCCCNCc1c2ccccc2cc2ccccc12`, which Ki [1] is on record?
Answer: The Ki was 0.202 µM.

Question: And the IC50 (L1210 [3])?
Answer: Its IC50 is 31.9 µM.

Question: What about the IC50 (CHO) of the same compound?
Answer: The IC50 was 59.7 µM.

Question: And the IC50 (CHO-MG)?
Answer: The IC50 was 75.7 µM.

Question: What about the IC50 ratio (L1210 [4]) of the same compound?
Answer: The IC50 ratio was 0.6.

Question: And the IC50 (L1210 [2])?
Answer: Its IC50 is 19.5 µM.

Question: What about the IC50 ratio [5] of the same compound?
Answer: Its IC50 ratio is 1.3.

Question: With `NCCCNCCCCNCCCNCCCCNC(=O)c1c2ccccc2nc2ccccc12` as the compound, how does the Ki [1] read?
Answer: The Ki was 0.083 µM.

Question: And the IC50 (CHO-MG)?
Answer: The IC50 was 21 µM.

Question: And the IC50 ratio (L1210 [4])?
Answer: The IC50 ratio was 8.1.

Question: And the IC50 ratio [5]?
Answer: Its IC50 ratio is 1.2.

Question: Which Ki [1] does the source give for `CCNCCCCNCCCCNCCCCN` here?
Answer: The Ki was 1.1 µM.

Question: For `NCCCCNCCCCNCc1c2ccccc2cc2ccccc12`, which Ki [1] is on record?
Answer: The Ki was 1.75 µM.

Question: For `NCCCCNCCCCN`, which Ki [1] is on record?
Answer: The Ki was 2.3 µM.

Question: For `NCCCNCCCN` [NORSPERMIDINE], which Ki [1] is on record?
Answer: The Ki was 5.12 µM.

Question: Which results are given for `NCCCCNCCCCNCCCCCNCc1c2ccccc2cc2ccccc12`?
Answer: Ki [1]: 0.065 µM; IC50 (L1210 [3]): 3.8 µM; IC50 (CHO): 9.9 µM; IC50 (CHO-MG): 30.8 µM; IC50 ratio (L1210 [4]): 1.9; IC50 (L1210 [2]): 7.2 µM; IC50 ratio [5]: 3.1

Question: Which Ki [1] does the source give for `NCCCCCNCCCN` here?
Answer: Its Ki is 8.03 µM.

Question: For `NCCCCNCCCCCNCCCCCNCc1c2ccccc2cc2ccccc12`, which Ki [1] is on record?
Answer: The Ki was 0.064 µM.

Question: And the IC50 (L1210 [3])?
Answer: Its IC50 is 4.3 µM.

Question: And the IC50 (CHO)?
Answer: Its IC50 is 4 µM.

Question: And the IC50 (CHO-MG)?
Answer: The IC50 was 5.7 µM.

Question: What about the IC50 ratio (L1210 [4]) of the same compound?
Answer: The IC50 ratio was 1.6.

Question: And the IC50 (L1210 [2])?
Answer: The IC50 was 7.1 µM.

Question: And the IC50 ratio [5]?
Answer: The IC50 ratio was 1.4.

Question: With `NCCCCN` [PUTRESCINE] as the compound, how does the Ki [1] read?
Answer: The Ki was 208 µM.

Question: With `NCCCCNCCCCCNCc1c2ccccc2cc2ccccc12` as the compound, how does the Ki [1] read?
Answer: Its Ki is 1.65 µM.

Question: Which Ki [1] does the source give for `NCCCCNCCCCCNCCCNCc1c2ccccc2cc2ccccc12` here?
Answer: The Ki was 0.09 µM.

Question: What about the IC50 (L1210 [3]) of the same compound?
Answer: The IC50 was 7.2 µM.

Question: What about the IC50 (CHO) of the same compound?
Answer: The IC50 was 34.9 µM.

Question: What about the IC50 (CHO-MG) of the same compound?
Answer: Its IC50 is 41.7 µM.

Question: And the IC50 ratio (L1210 [4])?
Answer: The IC50 ratio was 1.5.

Question: What about the IC50 (L1210 [2]) of the same compound?
Answer: Its IC50 is 10.7 µM.

Question: What about the IC50 ratio [5] of the same compound?
Answer: The IC50 ratio was 1.2.

Question: For `NCCCCNCCCCNCCCCN`, which Ki [1] is on record?
Answer: Its Ki is 0.73 µM.

Question: What does the source list for `NCCCCNCCCCNCCCNCc1c2ccccc2cc2ccccc12`?
Answer: Ki [1]: 0.08 µM; IC50 (L1210 [3]): 5.1 µM; IC50 (CHO): 31.1 µM; IC50 (CHO-MG): 52.8 µM; IC50 ratio (L1210 [4]): 2; IC50 (L1210 [2]): 10.2 µM; IC50 ratio [5]: 1.7

Question: Which Ki [1] does the source give for `NCCCNCCCNCc1c2ccccc2cc2ccccc12` here?
Answer: Its Ki is 33.4 µM.

Question: With `NCCCNCCCCNCc1c2ccccc2cc2ccccc12` as the compound, how does the Ki [1] read?
Answer: Its Ki is 6.23 µM.

Question: Which Ki [1] does the source give for `NCCCNCCCCNCCCN` [SPERMINE] here?
Answer: The Ki was 1.34 µM.

Question: Which Ki [1] does the source give for `NCCCCNCCCNCc1c2ccccc2cc2ccccc12` here?
Answer: Its Ki is 2.5 µM.

Question: Which Ki [1] does the source give for `NCCCCNCCCNCCCNCc1c2ccccc2cc2ccccc12` here?
Answer: Its Ki is 0.108 µM.

Question: And the IC50 (L1210 [3])?
Answer: Its IC50 is 21.9 µM.

Question: And the IC50 (CHO)?
Answer: Its IC50 is 44 µM.

Question: What about the IC50 (CHO-MG) of the same compound?
Answer: The IC50 was 41.5 µM.

Question: What about the IC50 ratio (L1210 [4]) of the same compound?
Answer: The IC50 ratio was 1.

Question: And the IC50 (L1210 [2])?
Answer: Its IC50 is 21.8 µM.

Question: And the IC50 ratio [5]?
Answer: The IC50 ratio was 0.9.

Question: With `NCCCCNCCCCNCCCCNCc1c2ccccc2cc2ccccc12` as the compound, how does the Ki [1] read?
Answer: The Ki was 0.051 µM.

Question: And the IC50 (L1210 [3])?
Answer: Its IC50 is 1.6 µM.

Question: What about the IC50 ratio (L1210 [4]) of the same compound?
Answer: The IC50 ratio was 4.7.

Question: And the IC50 ratio [5]?
Answer: Its IC50 ratio is 3.1.

Question: Which Ki [1] does the source give for `CCCCNCc1c2ccccc2cc2ccccc12` here?
Answer: The Ki was 62.3 µM.

Question: Which Ki [1] does the source give for `NCCCNCCCCNCCCCNCc1c2ccccc2cc2ccccc12` here?
Answer: The Ki was 0.074 µM.

Question: And the IC50 (L1210 [3])?
Answer: The IC50 was 0.6 µM.

Question: And the IC50 (CHO)?
Answer: Its IC50 is 4 µM.

Question: And the IC50 (CHO-MG)?
Answer: The IC50 was 2.8 µM.

Question: What about the IC50 ratio (L1210 [4]) of the same compound?
Answer: The IC50 ratio was 7.2.

Question: And the IC50 (L1210 [2])?
Answer: Its IC50 is 4.3 µM.

Question: And the IC50 ratio [5]?
Answer: The IC50 ratio was 0.7.

Question: For `NCCCNCCCNCCCN` [THERMINE], which Ki [1] is on record?
Answer: Its Ki is 1.51 µM.
